Source: ChEMBL document CHEMBL1152636, “Synthesis and biological evaluation of 14-(aminoalkyl-aminomethyl)aromathecins as topoisomerase I inhibitors: investigating the hypothesis of shared structure-activity relationships” (2009)
Calls of active or inactive are those of the source. The rule behind the calls is not given here.

Legend:
[1] = target: T1, DNA topoisomerase 1 (Homo sapiens) (UniProt P11387); experiment: Inhibition of human DNA topoisomerase 1 assessed as induction of enzyme-dependent DNA cleavage relative to 1 uM camptothecin
T1 sequence (whole entry): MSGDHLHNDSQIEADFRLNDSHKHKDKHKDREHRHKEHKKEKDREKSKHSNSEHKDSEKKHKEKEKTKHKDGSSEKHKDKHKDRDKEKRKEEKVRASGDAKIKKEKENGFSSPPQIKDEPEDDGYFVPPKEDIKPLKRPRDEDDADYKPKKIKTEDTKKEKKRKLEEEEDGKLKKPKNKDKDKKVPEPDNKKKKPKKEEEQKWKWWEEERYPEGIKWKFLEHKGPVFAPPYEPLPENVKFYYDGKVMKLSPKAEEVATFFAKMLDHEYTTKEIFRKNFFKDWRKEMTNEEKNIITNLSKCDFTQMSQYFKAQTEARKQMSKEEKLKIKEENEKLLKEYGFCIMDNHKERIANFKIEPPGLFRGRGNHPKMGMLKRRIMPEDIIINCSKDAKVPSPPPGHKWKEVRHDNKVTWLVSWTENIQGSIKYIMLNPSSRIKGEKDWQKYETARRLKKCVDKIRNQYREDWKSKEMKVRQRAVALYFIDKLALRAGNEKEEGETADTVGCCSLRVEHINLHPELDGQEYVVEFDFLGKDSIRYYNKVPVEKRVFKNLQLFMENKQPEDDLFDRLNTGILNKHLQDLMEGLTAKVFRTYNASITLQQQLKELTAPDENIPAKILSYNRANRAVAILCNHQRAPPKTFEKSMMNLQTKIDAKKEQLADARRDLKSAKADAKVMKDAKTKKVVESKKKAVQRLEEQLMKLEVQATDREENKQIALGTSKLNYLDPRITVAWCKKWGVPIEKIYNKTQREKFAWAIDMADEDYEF

[2] = test system: HOP-62; experiment: Cytotoxicity against human HOP62 cells; assay type: functional
How it was run: (§1)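 NCI ~60 human tumor cell line screen; after a single-dose pass at 10−5 M, selected compounds run at five concentrations from 10−8 to 10−4 M; GI50 reported per cell line.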

[3] = test system: SF-539; experiment: Cytotoxicity against human SF539 cells; assay type: functional; how it was run: as §1
[4] = test system: SN12C; experiment: Cytotoxicity against human SN12C cells; assay type: functional; how it was run: as §1
[5] = test system: UACC-62; experiment: Cytotoxicity against human UACC62 cells; assay type: functional; how it was run: as §1
[6] = test system: MDA-MB-435; experiment: Cytotoxicity against human MDA-MB-435 cells; assay type: functional; how it was run: as §1
[7] = test system: HCT-116; experiment: Cytotoxicity against human HCT116 cells; assay type: functional; how it was run: as §1
[8] = test system: OVCAR-3; experiment: Cytotoxicity against human OVCAR-3 cells; assay type: functional; how it was run: as §1
[9] = test system: DU-145; experiment: Cytotoxicity against human DU145 cells; assay type: functional; how it was run: as §1
[10] = Induction of cell growth in human NCI60 cell sat 10 uM; assay type: functional

SMILES | inhibition [1] | GI50 [2] [nM] | GI50 [3] [nM] | GI50 [4] [nM] | GI50 [5] [nM] | GI50 [6] [nM] | GI50 [7] [nM] | GI50 [8] [nM] | GI50 [9] [nM] | Activity [10] [%]
NCCNCc1c2c(nc3ccccc13)-c1cc3ccccc3c(=O)n1C2 | 75% | 1400 | 8300 | 1500 | 12600 | 11000 | 1500 | 1700 | 1400 | –
CC[C@@]1(O)C(=O)OCc2c1cc1n(c2=O)Cc2cc3ccccc3nc2-1 [CAMPTOTHECIN] | – | 10 | 10 | 20 | 10 | 40 | 30 | – | 10 | –
NCCCCNCc1c2c(nc3ccccc13)-c1cc3ccccc3c(=O)n1C2 | 75% | – | – | – | – | – | – | – | – | –
NCCCCCCCCCCCCNCc1c2c(nc3ccccc13)-c1cc3ccccc3c(=O)n1C2 | inactive | 6500 | 1800 | 2500 | 1900 | 1700 | 2000 | 1900 | 2000 | –
O=c1c2ccccc2cc2n1Cc1cc3ccccc3nc1-2 [ROSETTACIN] | – | – | – | > 100000 | – | – | – | – | > 100000 | –
COc1cc2c3c(n(CCCNCCO)c(=O)c2cc1OC)-c1cc2c(cc1C3=O)OCO2 [LMP-744] | Active | 20 | 40 | < 10 | 30 | 790 | 100 | 500 | < 10 | –
NCCCCCCCCCCCNCc1c2c(nc3ccccc13)-c1cc3ccccc3c(=O)n1C2 | inactive | – | – | – | – | – | – | – | – | –
Cl.NCCCCCCCCCCNCc1c2c(nc3ccccc13)-c1cc3ccccc3c(=O)n1C2 | inactive | – | – | – | – | – | – | – | – | 30
NCCCNCc1c2c(nc3ccccc13)-c1cc3ccccc3c(=O)n1C2 | 50% | 9800 | 4900 | 2100 | 4800 | 6800 | 1500 | 1400 | 1100 | –
COc1cc2c3c(n(C)c(=O)c2cc1OC)-c1cc2c(cc1C3=O)OCO2 | – | 1300 | 41000 | 68000 | 4200 | 96000 | 35000 | – | 37000 | –

More lines, main results first:

inhibition [1] | SMILES | GI50 [2] [nM] | GI50 [3] [nM] | GI50 [4] [nM] | GI50 [5] [nM] | GI50 [6] [nM] | GI50 [7] [nM] | GI50 [8] [nM] | GI50 [9] [nM] | Activity [10] [%]
25% | NCCCCCCCCCNCc1c2c(nc3ccccc13)-c1cc3ccccc3c(=O)n1C2 | – | – | – | – | – | – | – | – | –
25% | NCCCCCNCc1c2c(nc3ccccc13)-c1cc3ccccc3c(=O)n1C2 | 2600 | 7200 | 3200 | 1900 | 12600 | 3200 | 8100 | 1100 | –
50% | NCCCCCCNCc1c2c(nc3ccccc13)-c1cc3ccccc3c(=O)n1C2 | 1200 | 740 | 510 | 2000 | 1500 | 630 | 1400 | 330 | –
50% | NCCCCCCCNCc1c2c(nc3ccccc13)-c1cc3ccccc3c(=O)n1C2 | – | – | – | – | – | – | – | – | –
25% | NCCCCCCCCNCc1c2c(nc3ccccc13)-c1cc3ccccc3c(=O)n1C2 | 2800 | 1900 | 1800 | 1800 | 3100 | 1800 | 2500 | 1100 | –
